Data from ChEMBL document CHEMBL1212862, “Role of 2',6'-dimethyl-l-tyrosine (Dmt) in some opioid lead compounds” (Bioorg Med Chem, 2010).

How the values were obtained:
[1] = molecular target: Delta-type opioid receptor (Rattus norvegicus, UniProt P33533); test: Displacement of [3H]deltorphin 2 from delta opioid receptor in Sprague-Dawley rat brain P2 synaptosomal membrane
Summary of the method: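 Equilibrium incubation 2.5 h at 23 °C. Filtration through glass fibre filters pre-soaked in 0.1% polyethylenimine, then three washes in ice-cold buffered 0.1% BSA. Ki by Cheng–Prusoff.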

Rattus norvegicus = species: Rattus norvegicus; test: Ratio of Ki for Sprague-Dawley rat mu opioid receptor to Ki for Sprague-Dawley rat delta opioid receptor
Mu-type opioid receptor [2] = molecular target: T1, Mu-type opioid receptor (Cavia porcellus, UniProt P97266); test: Agonist activity at mu opioid receptor in Hartley guinea pig small intestine; type: functional, tissue-based
Summary of the method: (§1)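 Isolated tissue assay in organ baths with balanced salt solution in physiological buffer, pH 7.5. Delta agonism measured on single mouse vas deferens, mu agonism on myenteric plexus longitudinal muscle strips (2–3 cm) from small intestine of male Hartley guinea pigs. Inhibition of electrically evoked contraction; IC50 (nM) from dose-response curves. DPDPE (MVD) and PL017 (GPI) run as internal standards. Mean ± SE of at least four tissue samples.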

[3] = molecular target: T2, Delta-type opioid receptor (Mus musculus, UniProt P32300); test: Agonist activity at delta opioid receptor in mouse vas deference; type: functional; summary of the method: as §1
Mu-type opioid receptor [4] = molecular target: Mu-type opioid receptor (Rattus norvegicus, UniProt P33535); test: Displacement of [3H]DAMGO from mu opioid receptor in Sprague-Dawley rat brain P2 synaptosomal membrane
Mu-type opioid receptor [5] = molecular target: T1, Mu-type opioid receptor; test: Antagonist activity at mu opioid receptor in Hartley guinea pig small intestine; type: functional, tissue-based; details: read-out: pA2 (converted)
Summary of the method: (§2)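 Organ-bath tissue preparations in physiological buffer, pH 7.5, with electrically evoked contractions. Delta antagonism on mouse vas deferens measured against deltorphin II. Mu antagonism on male Hartley guinea pig ileum myenteric plexus longitudinal muscle measured against endomorphin-2. pA2 derived by the Kosterlitz and Watt method.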

[6] = molecular target: T2, Delta-type opioid receptor; test: Antagonist activity at delta opioid receptor in mouse vas deference; type: functional; details: read-out: pA2 (converted); summary of the method: as §2

T1 sequence (P97266 whole entry): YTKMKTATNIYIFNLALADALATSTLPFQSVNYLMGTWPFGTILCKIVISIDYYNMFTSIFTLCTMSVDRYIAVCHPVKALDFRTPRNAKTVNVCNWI
Sequence of Delta-type opioid receptor (Rattus norvegicus, UniProt P33533) (P33533 whole entry): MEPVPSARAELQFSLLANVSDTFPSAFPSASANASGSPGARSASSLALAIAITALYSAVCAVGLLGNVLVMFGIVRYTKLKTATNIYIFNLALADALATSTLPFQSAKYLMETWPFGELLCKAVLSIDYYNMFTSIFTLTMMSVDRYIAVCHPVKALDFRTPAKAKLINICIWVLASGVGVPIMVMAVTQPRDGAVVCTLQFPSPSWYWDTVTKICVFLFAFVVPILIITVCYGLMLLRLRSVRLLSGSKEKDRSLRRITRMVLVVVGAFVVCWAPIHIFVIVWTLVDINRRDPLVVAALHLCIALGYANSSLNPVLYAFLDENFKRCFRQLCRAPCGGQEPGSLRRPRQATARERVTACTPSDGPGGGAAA
T2 sequence (P32300 whole entry): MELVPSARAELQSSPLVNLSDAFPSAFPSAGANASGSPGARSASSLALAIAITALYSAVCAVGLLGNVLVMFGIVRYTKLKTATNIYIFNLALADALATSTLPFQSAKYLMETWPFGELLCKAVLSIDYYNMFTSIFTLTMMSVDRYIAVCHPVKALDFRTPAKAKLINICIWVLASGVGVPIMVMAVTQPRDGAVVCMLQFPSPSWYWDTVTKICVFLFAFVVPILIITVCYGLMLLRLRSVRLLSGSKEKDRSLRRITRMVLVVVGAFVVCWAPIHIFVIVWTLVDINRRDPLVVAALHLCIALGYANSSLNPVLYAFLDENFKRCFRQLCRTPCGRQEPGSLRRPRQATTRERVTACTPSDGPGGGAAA
Sequence of Mu-type opioid receptor (Rattus norvegicus, UniProt P33535) (P33535 whole entry): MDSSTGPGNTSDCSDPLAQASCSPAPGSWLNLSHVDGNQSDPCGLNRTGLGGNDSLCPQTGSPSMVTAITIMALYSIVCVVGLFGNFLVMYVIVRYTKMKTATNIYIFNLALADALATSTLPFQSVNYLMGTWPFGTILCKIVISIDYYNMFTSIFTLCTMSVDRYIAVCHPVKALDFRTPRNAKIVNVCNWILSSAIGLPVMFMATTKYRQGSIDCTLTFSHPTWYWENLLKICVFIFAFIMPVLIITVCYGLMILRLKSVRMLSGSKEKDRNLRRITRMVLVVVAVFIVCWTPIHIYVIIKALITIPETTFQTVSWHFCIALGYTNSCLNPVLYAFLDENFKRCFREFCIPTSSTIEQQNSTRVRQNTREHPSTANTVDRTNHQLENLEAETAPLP

In the case of N[C@@H](Cc1c(F)cc(O)cc1F)C(=O)N1Cc2ccccc2C[C@H]1C(=O)NCc1nc2ccccc2[nH]1, the Ki [1] is reported as 0.00101 µM, the Selectivity ratio (Rattus norvegicus) is reported as 54 and the IC50 (Mu-type opioid receptor [2]) is reported as greater than 10 µM. For the same compound, the IC50 [3] was 0.0673 µM and the Ki (Mu-type opioid receptor [4]) was 0.0545 µM.

Cc1cc(O)cc(C)c1C[C@@H](C(=O)N1Cc2ccccc2C[C@H]1C(=O)O)N(C)C showed a Kb (Mu-type opioid receptor [5]) of 1.58 µM, a Ki [1] of 0.000118 µM and a Selectivity ratio (Rattus norvegicus) of 20600.

For CN(C)[C@@H](Cc1ccc(O)cc1)C(=O)N1Cc2ccccc2C[C@H]1C(=O)O, the Ki [1] was 0.0348 µM, the Selectivity ratio (Rattus norvegicus) was 35 and the Ki (Mu-type opioid receptor [4]) was 1.23 µM.

With CN(C)[C@@H](Cc1c(F)cc(O)cc1F)C(=O)N1Cc2ccccc2C[C@H]1C(N)=O the Ki [1] was 0.176 µM, the Selectivity ratio (Rattus norvegicus) was 3 and the Ki (Mu-type opioid receptor [4]) was 0.596 µM.

Cc1cc(O)cc(C)c1C[C@@H](C(=O)N1Cc2ccccc2C[C@H]1C(N)=O)N(C)C gave a Kb (Mu-type opioid receptor [5]) of 0.501 µM, a Ki [1] of 0.000309 µM and a Selectivity ratio (Rattus norvegicus) of 1660. The Ki (Mu-type opioid receptor [4]) was 0.511 µM and the Kb [6] was 0.000126 µM.

N[C@@H](Cc1c(F)cc(O)cc1F)C(=O)N1Cc2ccccc2C[C@H]1C(=O)N[C@@H](CC(=O)O)c1nc2ccccc2[nH]1 gave a Ki [1] of 0.000162 µM, a Selectivity ratio (Rattus norvegicus) of 1390 and a Ki (Mu-type opioid receptor [4]) of 0.225 µM. For the same compound, the Kb [6] was 0.00112 µM.

In the case of N[C@@H](Cc1ccc(O)cc1)C(=O)N1Cc2ccccc2C[C@H]1C(=O)NCc1nc2ccccc2[nH]1, the Ki [1] is reported as 0.000913 µM, the Selectivity ratio (Rattus norvegicus) is reported as 73 and the IC50 (Mu-type opioid receptor [2]) is reported as 4.22 µM. For the same compound, the IC50 [3] was 0.0501 µM and the Ki (Mu-type opioid receptor [4]) was 0.0669 µM.

In the case of CN(C)[C@@H](Cc1ccc(O)cc1)C(=O)N1Cc2ccccc2C[C@H]1C(N)=O, the Ki [1] is reported as 0.201 µM, the Selectivity ratio (Rattus norvegicus) is reported as 7 and the Ki (Mu-type opioid receptor [4]) is reported as 1.45 µM.

In the case of N[C@@H](Cc1ccc(O)cc1)C(=O)N1Cc2ccccc2C[C@H]1C(=O)N[C@@H](CC(=O)O)c1nc2ccccc2[nH]1, the Ki [1] is reported as 0.000177 µM, the Selectivity ratio (Rattus norvegicus) is reported as 3860 and the Ki (Mu-type opioid receptor [4]) is reported as 0.684 µM. For the same compound, the Kb [6] was 0.00141 µM.

Compound CN(C)[C@@H](Cc1c(F)cc(O)cc1F)C(=O)N1Cc2ccccc2C[C@H]1C(=O)O has a Ki [1] of 0.0292 µM, a Selectivity ratio (Rattus norvegicus) of 20 and a Ki (Mu-type opioid receptor [4]) of 0.573 µM.
